ChEMBL document CHEMBL2311453, “Tetrahydropyrroloquinolinone type dual inhibitors of aromatase/aldosterone synthase as a novel strategy for breast cancer patients with elevated cardiovascular risks” (J Med Chem, 2013)

How the values were obtained:
V79MZh = experiment: Selectivity factor, ratio of IC50 for human CYP11B1 to IC50 for human CYP11B2 expressed in hamster V79MZh cells; type: cell-based
Procedure, shortened: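 SF calculated as IC50(CYP11B1)/IC50(CYP11B2). Both IC50s come from V79MZh hamster fibroblasts expressing the human enzyme, with [1,2-³H]-11-deoxycorticosterone at 100 nM as substrate.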

[1] = biological target: T1, Cytochrome P450 11B2, mitochondrial (Homo sapiens, UniProt P19099); experiment: Inhibition of human CYP11B2 expressed in hamster V79MZh cells using [1,2-3H]-11-deoxy-corticosterone as substrate; type: cell-based
T1 sequence (P19099 whole entry): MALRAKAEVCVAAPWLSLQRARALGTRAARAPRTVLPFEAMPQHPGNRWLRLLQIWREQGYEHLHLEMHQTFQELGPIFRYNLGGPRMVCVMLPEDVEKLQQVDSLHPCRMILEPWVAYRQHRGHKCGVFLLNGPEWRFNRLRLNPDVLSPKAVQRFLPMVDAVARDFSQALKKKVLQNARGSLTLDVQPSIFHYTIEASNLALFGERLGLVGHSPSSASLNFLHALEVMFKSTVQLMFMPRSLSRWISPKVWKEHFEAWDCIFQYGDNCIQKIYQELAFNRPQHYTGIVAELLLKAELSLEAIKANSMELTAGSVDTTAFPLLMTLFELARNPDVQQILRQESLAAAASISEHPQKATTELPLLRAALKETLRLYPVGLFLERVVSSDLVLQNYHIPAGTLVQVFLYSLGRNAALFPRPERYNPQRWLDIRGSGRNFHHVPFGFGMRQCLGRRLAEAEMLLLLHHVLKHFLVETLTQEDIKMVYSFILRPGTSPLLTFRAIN
Procedure, shortened: (§1)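 V79MZh hamster fibroblasts stably expressing human CYP11B1 or CYP11B2, incubated with [1,2-³H]-11-deoxycorticosterone (100 nM) and inhibitor at varying concentrations. IC50 taken as mean of at least three experiments (relative SD under 25%).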

[2] = biological target: T2, Cytochrome P450 11B1, mitochondrial (Homo sapiens, UniProt P15538); experiment: Inhibition of human CYP11B1 expressed in hamster V79MZh cells using [1,2-3H]-11-deoxy-corticosterone as substrate; type: cell-based; procedure, shortened: as §1
T2 sequence (P15538 whole entry): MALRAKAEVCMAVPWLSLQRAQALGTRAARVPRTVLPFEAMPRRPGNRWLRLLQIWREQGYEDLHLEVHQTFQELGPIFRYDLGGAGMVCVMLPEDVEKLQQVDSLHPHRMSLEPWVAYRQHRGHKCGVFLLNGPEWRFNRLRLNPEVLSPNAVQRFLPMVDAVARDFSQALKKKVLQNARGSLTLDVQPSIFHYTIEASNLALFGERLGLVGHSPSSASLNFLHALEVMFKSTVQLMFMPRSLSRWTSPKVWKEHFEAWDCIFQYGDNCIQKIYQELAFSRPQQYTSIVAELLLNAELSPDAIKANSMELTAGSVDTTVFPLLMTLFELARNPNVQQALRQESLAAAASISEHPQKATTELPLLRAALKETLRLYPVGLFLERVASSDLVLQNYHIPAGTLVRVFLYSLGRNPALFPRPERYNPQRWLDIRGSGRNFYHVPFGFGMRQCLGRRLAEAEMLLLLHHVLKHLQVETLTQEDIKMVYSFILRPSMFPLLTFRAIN

Aromatase = biological target: T3, Aromatase (Homo sapiens, UniProt P11511); experiment: Inhibition of human CYP19 using [1beta-3H]androstenedione as substrate by 3H2O method
T3 sequence (P11511 whole entry): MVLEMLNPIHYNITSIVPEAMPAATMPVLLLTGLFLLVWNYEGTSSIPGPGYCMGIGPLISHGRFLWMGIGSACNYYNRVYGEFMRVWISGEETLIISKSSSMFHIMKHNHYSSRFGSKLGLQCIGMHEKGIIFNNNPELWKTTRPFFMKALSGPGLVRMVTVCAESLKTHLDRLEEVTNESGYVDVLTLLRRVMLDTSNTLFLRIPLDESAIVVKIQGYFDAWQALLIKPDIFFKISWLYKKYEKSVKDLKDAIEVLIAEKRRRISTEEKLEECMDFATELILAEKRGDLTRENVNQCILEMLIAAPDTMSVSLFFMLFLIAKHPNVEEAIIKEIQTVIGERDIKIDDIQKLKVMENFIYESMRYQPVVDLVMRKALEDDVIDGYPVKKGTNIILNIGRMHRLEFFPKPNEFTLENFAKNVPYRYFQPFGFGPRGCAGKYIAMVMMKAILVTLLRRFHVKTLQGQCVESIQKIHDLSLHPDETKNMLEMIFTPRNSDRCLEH

CYP17 = biological target: T4, CYP17 (Homo sapiens, UniProt P05093); experiment: Inhibition of human CYP17 expressed in Escherichia coli using progesterone as substrate at 2 uM; details: probe progesterone
T4 sequence (P05093 whole entry): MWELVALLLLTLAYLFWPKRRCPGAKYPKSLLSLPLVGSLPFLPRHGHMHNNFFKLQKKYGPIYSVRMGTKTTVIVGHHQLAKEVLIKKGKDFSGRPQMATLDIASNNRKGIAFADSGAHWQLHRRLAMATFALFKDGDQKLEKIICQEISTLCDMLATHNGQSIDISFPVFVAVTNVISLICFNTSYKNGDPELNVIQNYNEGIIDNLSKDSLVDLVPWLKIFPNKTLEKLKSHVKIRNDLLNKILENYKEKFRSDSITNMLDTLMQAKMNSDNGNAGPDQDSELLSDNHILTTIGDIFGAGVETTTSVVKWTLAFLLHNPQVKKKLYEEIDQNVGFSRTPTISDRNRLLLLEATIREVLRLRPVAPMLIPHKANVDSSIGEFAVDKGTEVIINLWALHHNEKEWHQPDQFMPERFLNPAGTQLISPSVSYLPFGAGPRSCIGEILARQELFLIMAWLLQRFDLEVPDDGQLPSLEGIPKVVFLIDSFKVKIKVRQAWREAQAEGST
Procedure, shortened: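 Enzyme source was the 90000g sediment of E. coli coexpressing human CYP17 and cytochrome P450 reductase. Progesterone substrate at 25 μM, NADPH cofactor, inhibitor at 2 μM. Percent inhibition is the mean of at least two experiments (SD under 10%).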

SMILES	IC50 [1]	IC50 [2]	IC50 (Aromatase)	inhibition at 2 µM (CYP17)	Ratio IC50 (V79MZh)
COc1ccc(C(c2ccncc2)c2cc3c4c(c2)CCN4C(=O)CC3)cc1 (single isomer, unassigned; (-)) [listing 1 of 2 here]	–	–	–	–	6.9
O=C1CCc2cc(C(c3ccccc3)c3cccnc3)cc3c2N1CC3 (stereo not given)	132 nM	68 nM	2130 nM	–	0.5
CC(c1ccncc1)c1cc2c3c(c1)CCN3C(=O)CC2 (stereo not given)	74 nM	140 nM	1500 nM	–	1.9
O=C1CCc2cc(C(O)c3ccncc3)cc3c2N1CC3 (stereo not given)	563 nM	347 nM	> 5000 nM	< 3%	0.6
CC(c1cccnc1)c1cc2c3c(c1)CCN3C(=O)CC2 (stereo not given)	37 nM	4 nM	> 5000 nM	< 3%	0.1
N#Cc1ccc(C(c2ccc(C#N)cc2)n2cncn2)cc1 [LETROZOLE]	1420 nM	2620 nM	–	7%	–
O=C1CCc2cc(C(c3ccncc3)c3cc(C(F)(F)F)cc(C(F)(F)F)c3)cc3c2N1CC3 (stereo not given)	1580 nM	> 5000 nM	246 nM	–	> 3
COc1ccc(C(c2ccncc2)c2cc3c4c(c2)CCN4C(=O)CC3)cc1 (single isomer, unassigned; (+)) [listing 1 of 2 here]	–	–	–	–	37
O=C1CCc2cc(C(c3ccc(F)cc3)c3cccnc3)cc3c2N1CC3 (stereo not given)	587 nM	78 nM	140 nM	–	0.1
O=C1CCc2cc(C(c3ccncc3)c3cccc(F)c3)cc3c2N1CC3 (stereo not given)	88 nM	532 nM	74 nM	–	6
O=C1CCc2cc(C(c3ccncc3)C3CCCCC3)cc3c2N1CC3 (stereo not given)	1290 nM	> 5000 nM	74 nM	–	> 4
COc1ccc(C(c2ccncc2)c2cc3c4c(c2)CCN4C(=O)CC3)cc1 (stereo in doubt; 3k) [listing 2 of 2 here]	–	–	–	–	16
COc1ccccc1C(c1cccnc1)c1cc2c3c(c1)CCN3C(=O)CC2 (stereo not given)	> 5000 nM	2270 nM	3660 nM	–	< 0.3

Further lines, with some results ahead:

IC50 [1]	IC50 [2]	IC50 (Aromatase)	inhibition at 2 µM (CYP17)	SMILES	Ratio IC50 (V79MZh)
> 5000 nM	1220 nM	> 5000 nM	–	Cc1cccc(C(c2cccnc2)c2cc3c4c(c2)CCN4C(=O)CC3)c1 (stereo not given)	< 0.2
750 nM	1420 nM	889 nM	–	CC(C)C(c1ccncc1)c1cc2c3c(c1)CCN3C(=O)CC2 (stereo not given)	1.9
52 nM	810 nM	124 nM	53%	COc1ccc(C(c2ccncc2)c2cc3c4c(c2)CCN4C(=O)CC3)cc1 (stereo in doubt; 3k) [listing 1 of 2 here]	–
41 nM	1340 nM	32 nM	46%	Cc1cccc(C(c2ccncc2)c2cc3c4c(c2)CCN4C(=O)CC3)c1 (stereo not given)	33
468 nM	41 nM	> 5000 nM	< 3%	C=C(c1cccnc1)c1cc2c3c(c1)CCN3C(=O)CC2	0.1
> 5000 nM	750 nM	> 5000 nM	–	O=C1CCc2cc(C(O)c3cccnc3)cc3c2N1CC3 (stereo not given)	< 0.1
–	–	–	< 3%	N#Cc1ccc(C2CCCc3cncn32)cc1 (stereo not given) [FADROZOLE]	–
74 nM	511 nM	92 nM	–	COc1ccc(C(c2ccncc2)c2cc3c4c(c2)CCN4C(=O)CC3)cc1 (single isomer, unassigned; (-)) [listing 2 of 2 here]	–
390 nM	5400 nM	880 nM	–	O=C1CCc2cc(C(c3ccccc3)c3ccncc3)cc3c2N1CC3 (stereo not given)	14
46 nM	1690 nM	273 nM	–	COc1ccc(C(c2ccncc2)c2cc3c4c(c2)CCN4C(=O)CC3)cc1 (single isomer, unassigned; (+)) [listing 2 of 2 here]	–
> 5000 nM	36 nM	1350 nM	–	O=C1CCc2cc(C(c3cccnc3)c3cccc(Cl)c3)cc3c2N1CC3 (stereo not given)	< 0.1
